The results in this text go back to ChEMBL document CHEMBL3228025, “Synthesis and analgesic activities of some (4-substituted phenyl-1-piperazinyl)alkyl 2-aminobenzoates and 2-aminonicotinates” (J Med Chem, 1979).

Molecules are shown by their SMILES.

Data set [1] concerns Mus musculus. Kind of data set: Analgesic activity in po dosed CD1 mouse assessed as inhibition of acetic acid-induced writhing administered 30 mins prior to acetic acid challenge measured after 15 mins. Format: functional. In a few lines: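 Male CD1 mice, 20 ± 2 g, randomly grouped and dosed orally at several levels (10 mL/kg, 1% Tween 80 vehicle), with at least two groups of six per dose. After 30 min, 0.6% acetic acid was given ip at 10 mL/kg, and writhes were counted per group over 15 min. ED50 (dose halving writhes) was read graphically, with no SEM computed.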
Background: An intraperitoneal irritant provokes the stretching counted in writhing tests.

The subject of the next data set is Rattus norvegicus. The experiment in a line: Antiinflammatory activity in po dosed CD1 rat assessed as inhibition of carrageenan-induced paw edema administered 1 hr prior to carrageenan challenge measured after 3 hrs. Background: In the carrageenan paw model, swelling and tenderness develop within hours.
Data set [2] can be described thus: Acute toxicity in po dosed CD1 mouse after 7 days. Format: organism-based. The note with it: in vivo. In a few lines:
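Male CD1 mice, 20 ± 2 g, oral dosing at 10 mL/kg as an aqueous solution or suspension in 1% Tween 80 in distilled water. At least 10 animals per dose level, observed for 7 days. Oral LD50 calculated by the Litchfield–Wilcoxon method.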

The test system of data set [3] is Mus musculus. The experiment in a line: Analgesic activity in po dosed OF1 mouse assessed as dose required to double paw licking reaction time after 30 mins by hot plate test. The note with it: 0.5 h. Format: functional. In a few lines:
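Male OF1 mice, 20 ± 2 g, given oral doses at several levels in 1% Tween 80 at 10 mL/kg, at least 10 per dose. After 30 min each mouse was placed on a metal plate at 56 °C and paw-licking latency was recorded. ED2 (dose doubling latency) was read graphically, with SEM and Dunnett's t versus controls.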
(Hot-plate and tail-flick tests time the reaction to a heat stimulus.)

A word on the ED50: it is the dose that gives a 50% effect, or the effect in half of the subjects. Broadly, the LD50 is the dose expected to kill half of the subjects tested. Higher therefore signals a less toxic substance. `O=C(OCCN1CCN(c2cccc(C(F)(F)F)c2)CC1)c1ccccc1Nc1cccc(SC(F)(F)F)c1`: the ED50 with Mus musculus [1] is 300 mg/kg. In the data set on Rattus norvegicus, the ED40 is above 50 mg/kg. In addition, the LD50 at 168 h in data set [2] is above 4000 mg/kg.
As to `O=C(OCCN1CCN(c2cccc(OC(F)(F)F)c2)CC1)c1ccccc1Nc1ccnc2cc(C(F)(F)F)ccc12`, the ED50 with Mus musculus [1] was 20 mg/kg. Moreover, the ED40 in the data set on Rattus norvegicus was found to be 50 mg/kg. Further, in data set [2], the 50% lethal dose (LD50) at 168 h is 3500 mg/kg. Also, in the data set with Mus musculus [3], the ED2 is above 300 mg/kg.
On to `O=C(OCCN1CCN(c2ccccc2)CC1)c1ccccc1Nc1ccnc2cc(SC(F)(F)F)ccc12`, for which the ED50 in the data set on Mus musculus [1] came to 9 mg/kg. Besides, the ED40 in the data set with Rattus norvegicus turned out to be 100 mg/kg. Further, the ED2 in the data set with Mus musculus [3] stood at 300 mg/kg.
As to `Cc1c(Cl)cccc1Nc1ncccc1C(=O)OCCN1CCN(c2cccc(C(F)(F)F)c2)CC1`, in the data set on Mus musculus [1], the ED50 stood at 200 mg/kg. Also, in the data set on Rattus norvegicus, the ED40 was above 100 mg/kg. The compound also came in with an LD50 at 168 h in data set [2] above 4000 mg/kg.
For `CC(CN1CCN(c2ccccc2)CC1)OC(=O)c1ccccc1Nc1ccnc2cc(Cl)ccc12` (centres undefined), in the data set on Mus musculus [1], the ED50 stood at 63 mg/kg. Also, the ED40 with Rattus norvegicus was 300 mg/kg. The same compound displayed an LD50 at 168 h in data set [2] above 2000 mg/kg. Also, the ED2 in the data set with Mus musculus [3] came to 200 mg/kg.
On to `O=C(OCCN1CCN(c2ccccc2)CC1)c1ccccc1Nc1ccnc2cc(Cl)ccc12`, for which the ED50 in the data set with Mus musculus [1] stood at 75 mg/kg. In addition, the ED40 with Rattus norvegicus came out at 120 mg/kg. Besides, in data set [2], the LD50 at 168 h worked out at 4250 mg/kg. In the data set with Mus musculus [3], the ED2 was 200 mg/kg.
Taken in the same sequence, the figures for `O=C(OCCN1CCN(c2ccc(Cl)cc2)CC1)c1ccccc1Nc1ccnc2cc(Cl)ccc12` were 80 mg/kg, 100 mg/kg, above 2000 mg/kg and above 300 mg/kg.
As for `O=C(OCCN1CCN(c2cccc(SC(F)(F)F)c2)CC1)c1ccccc1Nc1ccnc2cc(C(F)(F)F)ccc12`, the ED50 in the data set with Mus musculus [1] was determined as 8 mg/kg. Besides, the ED40 with Rattus norvegicus came to 30 mg/kg. Moreover, the LD50 at 168 h in data set [2] was determined as 3750 mg/kg. Besides, the ED2 with Mus musculus [3] was above 300 mg/kg.
Take `O=C(OCCN1CCN(c2cccc(SC(F)(F)F)c2)CC1)c1ccccc1Nc1ccnc2c(C(F)(F)F)cccc12`: the ED50 with Mus musculus [1] is 6 mg/kg. Further, the ED40 in the data set on Rattus norvegicus was above 100 mg/kg. In addition, in data set [2], the LD50 at 168 h was above 3000 mg/kg. Moreover, the ED2 in the data set on Mus musculus [3] is 200 mg/kg.
As for `O=C(OCCN1CCN(c2ccccc2)CC1)c1ccccc1Nc1cccc(OC(F)(F)F)c1`, in the data set with Mus musculus [1], the ED50 was above 400 mg/kg. In the data set with Rattus norvegicus, the ED40 came out at 150 mg/kg. In data set [2], this compound had an LD50 at 168 h of 2000 mg/kg.
For `Cc1ccc(Cl)cc1N1CCN(CCOC(=O)c2ccccc2Nc2ccnc3cc(Cl)ccc23)CC1`, the ED50 in the data set with Mus musculus [1] was found to be 15 mg/kg. In the data set on Rattus norvegicus, the ED40 stood at 30 mg/kg. The same compound had an LD50 at 168 h in data set [2] above 4000 mg/kg. For the same compound, the ED2 with Mus musculus [3] is above 300 mg/kg.
Turning to `O=C(OCCN1CCN(c2cccc(Cl)c2)CC1)c1ccccc1Nc1ccnc2cc(C(F)(F)F)ccc12`, the median effective dose (ED50) in the data set on Mus musculus [1] was 9 mg/kg. Further, the ED40 in the data set on Rattus norvegicus stood at 30 mg/kg. This compound also showed an LD50 at 168 h in data set [2] above 4000 mg/kg. The ED2 in the data set with Mus musculus [3] came out at 150 mg/kg.
With `Cc1cc(Nc2ccccc2C(=O)OCCN2CCN(c3ccccc3)CC2)c2ccc(Cl)cc2n1`, the ED50 with Mus musculus [1] was determined as 110 mg/kg. Besides, the ED40 in the data set with Rattus norvegicus is above 200 mg/kg. Also, the LD50 at 168 h in data set [2] is 4000 mg/kg. The ED2 with Mus musculus [3] was determined as 300 mg/kg.
For the compound `O=C(OCCN1CCN(c2ccccc2)CC1)c1ccccc1Nc1ccnc2c(Cl)cccc12`, the ED50 with Mus musculus [1] turned out to be 80 mg/kg. Moreover, the ED40 in the data set with Rattus norvegicus stood at 300 mg/kg. Moreover, in data set [2], the LD50 at 168 h was above 4000 mg/kg. Also, in the data set with Mus musculus [3], the ED2 is above 250 mg/kg.
`O=C(OCCN1CCN(c2cccc(C(F)(F)F)c2)CC1)c1ccccc1Nc1ccnc2cc(OC(F)(F)F)ccc12`: the ED50 in the data set with Mus musculus [1] amounted to 20 mg/kg. For the same compound, in the data set with Rattus norvegicus, the ED40 stood at 43 mg/kg. The LD50 at 168 h in data set [2] turned out to be 1500 mg/kg. The ED2 with Mus musculus [3] came to 150 mg/kg.
For `O=C(OCCN1CCN(c2cccc(Cl)c2)CC1)c1ccccc1Nc1cccc(SC(F)(F)F)c1`, the ED50 with Mus musculus [1] is above 400 mg/kg. For the same compound, in the data set on Rattus norvegicus, the ED40 is above 50 mg/kg. Besides, in data set [2], the LD50 at 168 h came out at 2000 mg/kg.
In the case of `O=C(OCCN1CCN(c2cccc(SC(F)(F)F)c2)CC1)c1ccccc1Nc1ccnc2cc(Cl)ccc12`, the ED50 in the data set with Mus musculus [1] came out at 120 mg/kg. The ED40 with Rattus norvegicus came out at 30 mg/kg. In addition, the LD50 at 168 h in data set [2] was determined as 3000 mg/kg. The ED2 in the data set with Mus musculus [3] was found to be 200 mg/kg.
As to `Cc1ccc(C)c(N2CCN(CCOC(=O)c3ccccc3Nc3ccnc4cc(Cl)ccc34)CC2)c1`, the ED50 in the data set on Mus musculus [1] amounted to 22 mg/kg. Further, the ED40 with Rattus norvegicus was found to be 120 mg/kg. Further, the LD50 at 168 h in data set [2] came to 4000 mg/kg. For the same compound, the ED2 in the data set with Mus musculus [3] turned out to be 300 mg/kg.
With `O=C(OCC(O)CO)c1ccccc1Nc1ccnc2cc(Cl)ccc12` (centres undefined) [GLAFENINE], in the data set with Mus musculus [1], the ED50 amounted to 56 mg/kg. Besides, the ED40 with Rattus norvegicus came out at 30 mg/kg. Besides, the ED2 in the data set with Mus musculus [3] is above 600 mg/kg.
Regarding `Cc1c(N(C)C)c(=O)n(-c2ccccc2)n1C` [AMINOPYRINE], the ED50 in the data set with Mus musculus [1] was found to be 40 mg/kg. For the same compound, the ED40 in the data set on Rattus norvegicus was determined as 60 mg/kg. Besides, the LD50 at 168 h in data set [2] turned out to be 800 mg/kg. The ED2 in the data set on Mus musculus [3] came out at 250 mg/kg.
Consider `O=C(OCCN1CCN(c2cccc(C(F)(F)F)c2)CC1)c1ccccc1Nc1ccnc2cc(Cl)ccc12`, for which the ED50 in the data set on Mus musculus [1] was found to be 24 mg/kg. The ED40 with Rattus norvegicus was determined as 40 mg/kg. Besides, in the data set with Mus musculus [3], the ED2 came to 150 mg/kg.
As for `O=C(OCCN1CCN(c2cccc(Cl)c2)CC1)c1ccccc1Nc1ccnc2cc(Cl)ccc12`, the ED50 with Mus musculus [1] was found to be 10 mg/kg. Moreover, the ED40 in the data set with Rattus norvegicus is above 100 mg/kg. This compound also gave an LD50 at 168 h in data set [2] of 4000 mg/kg. Moreover, the ED2 with Mus musculus [3] stood at 60 mg/kg.
Regarding `COc1ccc(N2CCN(CCOC(=O)c3ccccc3Nc3ccnc4cc(Cl)ccc34)CC2)cc1`, the ED50 in the data set with Mus musculus [1] worked out at 200 mg/kg. Moreover, the ED40 in the data set on Rattus norvegicus was 45 mg/kg. In the data set on Mus musculus [3], the ED2 is above 300 mg/kg.
For the compound `O=C(OCCN1CCN(c2cccc(Cl)c2)CC1)c1cccnc1Nc1cccc(SC(F)(F)F)c1`, the ED50 in the data set on Mus musculus [1] turned out to be 100 mg/kg. Moreover, the ED40 in the data set with Rattus norvegicus was above 300 mg/kg. In data set [2], this compound displayed an LD50 at 168 h above 4000 mg/kg.
For the compound `O=C(OCCCN1CCN(c2ccccc2)CC1)c1ccccc1Nc1ccnc2cc(Cl)ccc12`, the ED50 with Mus musculus [1] is 60 mg/kg. Besides, the ED40 in the data set on Rattus norvegicus was determined as 50 mg/kg. This compound also displayed an LD50 at 168 h in data set [2] of 2000 mg/kg. Moreover, the ED2 with Mus musculus [3] is 250 mg/kg.
The matching figures for `O=C(OCCN1CCN(c2ccccc2)CC1)c1ccccc1Nc1ccnc2c(C(F)(F)F)cccc12`: 35 mg/kg, 64 mg/kg, 3000 mg/kg and above 300 mg/kg.
Take `O=C(OCCN1CCN(c2ccccc2)CC1)c1ccccc1Nc1ccnc2cc(OC(F)(F)F)ccc12`: the ED50 in the data set on Mus musculus [1] turned out to be 24 mg/kg. Besides, in the data set on Rattus norvegicus, the ED40 was determined as 40 mg/kg. In data set [2], this compound had an LD50 at 168 h of 1300 mg/kg. Also, the ED2 in the data set with Mus musculus [3] is 300 mg/kg.
For the compound `O=C(OCCN1CCN(c2cccc(SC(F)(F)F)c2)CC1)c1ccccc1Nc1ccnc2cc(SC(F)(F)F)ccc12`, in the data set on Mus musculus [1], the ED50 worked out at 60 mg/kg. In the data set with Rattus norvegicus, the ED40 came to 180 mg/kg. Besides, the ED2 in the data set on Mus musculus [3] was found to be 200 mg/kg.
`O=C(OCCN1CCN(c2ccccc2)CC1)c1ccccc1Nc1cccc(C(F)(F)F)c1`: the ED50 with Mus musculus [1] was 400 mg/kg. Besides, in the data set with Rattus norvegicus, the ED40 worked out at 100 mg/kg. The LD50 at 168 h in data set [2] was above 2000 mg/kg.
For the compound `O=C(OCCN1CCN(c2cccc(C(F)(F)F)c2)CC1)c1cccnc1Nc1cccc(SC(F)(F)F)c1`, in the data set on Mus musculus [1], the ED50 worked out at 250 mg/kg. Also, the ED40 with Rattus norvegicus is above 50 mg/kg. The same compound had an LD50 at 168 h in data set [2] above 4000 mg/kg.
On to `O=C(O)c1ccccc1Nc1ccnc2cc(C(F)(F)F)ccc12`, for which, in the data set with Mus musculus [1], the ED50 came out at 18 mg/kg. In data set [2], this compound gave an LD50 at 168 h of 1000 mg/kg. Also, in the data set with Mus musculus [3], the ED2 was above 600 mg/kg.
With `Cc1cccc(Nc2ccccc2C(=O)OCCN2CCN(c3ccccc3)CC2)c1C`, the ED50 in the data set on Mus musculus [1] came out at 90 mg/kg. In the data set with Rattus norvegicus, the ED40 is above 50 mg/kg. In addition, the LD50 at 168 h in data set [2] was 4000 mg/kg.
